# MEKK2mut PB1 HTS = MEK5 binding signal on mutant MEKK2 PB1, primary screen, biochemical, multiplex bead flow cytometry, Alexa488-MEK5; Alexa488-MEK5 binding to MEKK2 mutant; percent response, % at 10 µM; 0.35% of 290,000 active; AID 1530, 2009; in the data active = percent response above about 24%, passing the limit was not always enough
# MEKK2 WT-MEK5 = modulators of MEK5 binding to wildtype MEKK2, primary screen, biochemical, multiplex bead flow cytometry, Alexa488-MEK5; Mitogen-activated protein kinase kinase kinase 2 (Homo sapiens), Q9Y2U5; 1.1% of 290,000 active; Alexa488-MEK5 binding to MEKK2 WT; actives lie on both sides; binding response (% of control), % at 10 µM; in the data active = binding response below about 67% or above about 130%
# MEKK3 PB1 HTS = modulators of MEKK3-MEK5 PB1 binding, primary screen, biochemical, wildtype MEKK3, multiplex bead flow cytometry, Alexa488-MEK5. bead-based flow cytometry, Alexa488-MEK5 binding to MEKK3; actives lie on both sides; 0 = blocked by unlabeled MEK5, 100 = vehicle. 1.4% of 290,000 active. binding response (% of control), % at 10 µM. Mitogen-activated protein kinase kinase kinase 3 (Homo sapiens), Q99759;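 active = binding response more than 3 SD above or below the average of its plate-row segment, actives on both sides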;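 also: Alexa488 bead fluorescence after subtracting the streptavidin-only scavenger bead signal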
# Target sequence (Q99759 whole entry, looked up): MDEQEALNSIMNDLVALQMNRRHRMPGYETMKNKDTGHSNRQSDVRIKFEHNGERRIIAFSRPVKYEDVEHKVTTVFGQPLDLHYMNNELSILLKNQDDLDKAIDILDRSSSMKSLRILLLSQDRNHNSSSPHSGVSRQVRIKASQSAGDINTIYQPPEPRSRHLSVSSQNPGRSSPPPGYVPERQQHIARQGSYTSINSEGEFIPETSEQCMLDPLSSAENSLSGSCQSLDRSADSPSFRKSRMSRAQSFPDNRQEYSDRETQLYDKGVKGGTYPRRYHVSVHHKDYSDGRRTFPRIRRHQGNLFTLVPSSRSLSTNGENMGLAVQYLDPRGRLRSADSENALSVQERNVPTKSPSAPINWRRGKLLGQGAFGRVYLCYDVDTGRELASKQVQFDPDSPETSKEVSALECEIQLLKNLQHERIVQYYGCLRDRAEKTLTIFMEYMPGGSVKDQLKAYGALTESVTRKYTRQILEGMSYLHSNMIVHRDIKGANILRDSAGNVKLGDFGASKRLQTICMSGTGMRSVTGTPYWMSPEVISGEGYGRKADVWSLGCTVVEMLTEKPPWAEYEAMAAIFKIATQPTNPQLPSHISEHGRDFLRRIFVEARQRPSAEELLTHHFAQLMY
# ABCG2 inh = ABCG2 efflux pump inhibitors, primary screen, multiplex with ABCB1, IgMXP3 cells, flow cytometry; JC-1 efflux; Broad substrate specificity ATP-binding cassette transporter ABCG2 (Homo sapiens), Q9UNQ0; inhibition, % at 6.6 µM; AID 1325, 2008; 0.1% of 190,000 active;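 active = inhibition above 80%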;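 also: 0% = DMSO and 100% = nicardipine control wells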
#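 Measure – % inhibition of efflux relative to nicardipine and DMSO · Test system – ABCG2 IgMXP3 and barcoded ABCB1 CCRF-Adr cell mix · Control set – nicardipine as high control, DMSO as low control · Compound – one concentration, 6.6 µM final · Signal – flow cytometry of retained JC-1 fluorescence · Timing – 10 min exposure at 25 °C with rotation, no wash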
# ABCB1 inh = ABCB1 efflux pump inhibitors, primary screen, cell-based, multiplex, flow cytometry, ABCG2 counter-screen. ATP-dependent translocase ABCB1 (Homo sapiens), P08183. CCRF-Adr cells, JC-1 efflux. inhibition, % at 6.6 µM. 0.067% of 190,000 active. AID 1326, 2008; in the data active = inhibition above about 40%;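 also: 0% = vehicle and 100% = reference inhibitor; higher value means more JC-1 retained so stronger ABCB1 efflux block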
# WT yeast gro inh = growth inhibition of WT strain, primary screen, mitochondrial fusion inhibitor project, WT and mutant strains, chemical genetic; inhibition, % at 10 µM; 2.1% of 190,000 active; mitochondrial fusion phenotypic screen; in the data active = inhibition above about 58%; tested in S. cerevisiae
# ABCB1 single pt = ABCB1 efflux pump inhibitors, confirmation, cell-based, single point, ABCG2 counter-screen; inhibition, % at 6.6 µM; CCRF-Adr cells, JC-1 efflux, flow cytometry; AID 1451, 2008; shares compounds with ABCG2 inh; 7% of 270 active;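 active = inhibition of pump activity above 50%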;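 also: 0% = DMSO and 100% = nicardipine full pump inhibition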
# ABCG2 confirm = ABCG2 efflux pump inhibitors, confirmation, single point, IgMXP3 cells, ABCB1 counter-screen paired; AID 1453, 2008; 6% of 270 active; JC-1 efflux, flow cytometry; shares compounds with ABCG2 inh; inhibition, % at 6.6 µM;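 active = inhibition above 50%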;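 also: 0% = DMSO wells and 100% = nicardipine pump inhibitor wells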
# IgMXP3 fluor = compound autofluorescence in ABCG2-expressing IgMXP3 cells, confirmation, artefact control for ABC transporter inhibitor project, cell-based, 488/530 nm, flow cytometry; 30% of 270 active; compound autofluorescence 488/530 nm; hits give high values; fluorescence at 6.6 µM; shares compounds with ABCG2 inh;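 active = fluorescence in ABCG2-expressing cells above the plate's control-well mean plus 3 SD, cut at about 15 in these data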;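 also: median cell fluorescence with compound minus that of DMSO-treated control cells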
# CCRF-Adr fluor = compound autofluorescence in ABCB1-expressing CCRF-Adr cells, confirmation, artefact control for ABC transporter inhibitor project, cell-based, 488/530 nm, flow cytometry | shares compounds with ABCG2 inh | compound autofluorescence 488/530 nm; hits give high values | fluorescence at 6.6 µM | 30% of 270 active | AID 1483, 2009;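 active = fluorescence beyond the plate control mean plus 3 SD, with a fluorescence-to-maximum score over 2, cut at about 25 in these data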
# Numbers without * were called inactive; / = no result shown; [ ] = remark or other dose. Sampled rows, rich in hits. Any-hit rate of the full collection: about 3.5%.
SMILES,MEKK2mut PB1 HTS,MEKK2 WT-MEK5,MEKK3 PB1 HTS,ABCG2 inh,ABCB1 inh,WT yeast gro inh,ABCB1 single pt,ABCG2 confirm,IgMXP3 fluor,CCRF-Adr fluor
O=S(=O)(c1ccc(-c2csc(Nc3ccc(F)cc3)n2)cc1)N1CCCC1,2,117,102,6,0,29,/,/,/,/
CCCN1C(=O)/C(=C/c2c(NCCCOC(C)C)nc3c(C)cccn3c2=O)SC1=S,-4,71,94,89*,62*,-5,-3,-12,141*,178*
CCSc1nc2cc(OC)c(OC)cc2c(=O)n1CCc1ccccc1,4,99,102,77,3,-7,6,35,5.8,0.56
CCOC(=O)N1CCN(/C=C(\C#N)c2nc3ccccc3s2)CC1,-3,84,94,87*,64*,-10,1,17,-0.99,15
COC(=O)c1cc(NC(=O)c2cccc(Cl)c2)c(=O)oc1/C=C/Nc1cc(C)cc(C)c1,558*,/,68*[inhibitor],135*,138*,0,0,-183,503*,612*
COc1ccccc1C1NC=C([N+](=O)[O-])C=C1[N+](=O)[O-] (configuration not stated),-1,96,100,9,1,8,/,/,/,/
COc1ccc(Cl)cc1NS(=O)(=O)c1cccc(C(=O)NCCCN2CCCC2=O)c1,5,104,106,/,/,/,/,/,/,/
Cc1cc(NC(=O)C(C)C)n(-c2nc3ccccc3s2)n1,-1,98,99,81*,4,18,0,30,3.2,10
Cc1ccc2c(CSc3nnc(C4CC4)n3N)cc(=O)oc2c1,-2,92,93,0,0,11,/,/,/,/
CCCCc1nc2sc3c(SCC(=O)NCc4ccco4)ncnc3c2c2c1CCC2,2,96,95,2,0,-2,/,/,/,/
CCN(CC)S(=O)(=O)c1ccc(OC)c(NC(=O)c2cccc(C)c2[N+](=O)[O-])c1,3,104,107,88*,3,-5,1,48,4.7,2.9
COc1ccc(CCNC(=O)c2ccc(CS(=O)Cc3ccc(C)cc3)o2)cc1OC (configuration not stated),0,101,99,/,/,/,/,/,/,/
CCN1/C(=C/C=C/c2oc3ccc4ccccc4c3[n+]2CC)Oc2ccc3ccccc3c21,/,/,/,184*,24,76,69*,-37,546*,228*
CCOC(=O)c1c(NC(=O)CCN2CCOCC2)sc2c1CC(C)(C)OC2,8,114,113,4,1,-24,/,/,/,/
O=C(CN(C(=O)CNC(=O)c1cccs1)c1cccc(F)c1)NC1CCCC1,-2,101,102,/,/,/,/,/,/,/
COc1ccc(C2CCCN2C(=S)Nc2cccc(C)c2C)cc1OC (configuration not stated),-16,76,75,17,0,12,/,/,/,/
O=C(NCCCc1ccccc1)Nc1cccc(Cl)c1,-5,97,101,94*,0,77*,2,21,-0.04,-1.7
Cc1ccc(CCN2CC(C(=O)NCCCN3CCC(C)CC3)CC2=O)cc1 (configuration not stated),-2,100,94,/,/,/,/,/,/,/
CCOC(=O)c1cc(-c2ccc(Cl)cc2)nc2onc(C)c12,/,/,/,83*,1,-6,2,37,2.5,9.5
Cc1ccc2nc(SCCC#N)nc(C)c2c1,3,104,102,2,0,15,/,/,/,/
COc1cc(SC)ccc1C(=O)Nc1ccccc1,5,100,98,84*,-1,7,3,36,18*,30*
CCOc1ccc(OCc2ccc(C(=O)OCc3ccccn3)o2)cc1,/,/,/,87*,3,33,0,26,0.46,-2.7
NC(=O)c1c(NC(=O)c2ccncc2)sc2c1CCCCCC2,14,119,111,/,/,/,/,/,/,/
O=C(Nc1ccsc1C(=O)O)c1ccccc1Cl,11,109,108,/,/,/,/,/,/,/
O=C(C1=NNCC1c1ccccc1)C1CO1 (configuration not stated),-3,86,84,-2,-1,1,/,/,/,/
SMILES,MEKK2mut PB1 HTS,MEKK2 WT-MEK5,MEKK3 PB1 HTS,ABCG2 inh,ABCB1 inh,WT yeast gro inh,ABCB1 single pt,ABCG2 confirm,IgMXP3 fluor,CCRF-Adr fluor
CCOc1nc(SCCOc2ccc(C)cc2)nc(N(C)C)n1,3,109,107,103*,3,51,5,25,-1.3,-0.14
CCn1c(SCc2ccccc2Cl)nc2nc3c(cc2c1=O)CCCC3,-2,106,100,92*,21,45,18,16,15*,6.2
COCCNC(=O)CSc1nc2cc(OC)c(OC)cc2c(=O)n1CCC1=CCCCC1,4,106,104,88*,19,6,9,46,1.3,-1.4
O=[N+]([O-])c1c(Nc2ccc(O)cc2)cc(N2CCOCC2)c2nonc12,0,96,107,2,0,-4,/,/,/,/
CCOC(=O)c1c(C)nc(SC)c(C#N)c1-c1ccccc1,5,114,105,85*,0,51,1,13,-0.29,0.56
CCOc1ccc2nc(SCc3ccc(C(=O)OC)o3)[nH]c2c1,3,114,121,5,0,-7,/,/,/,/
CCOC(=O)c1cccc(NC(=O)c2cnc3ccccc3n2)c1,19,108,106,91*,3,9,2,68*,-0.59,-4.4
COC(=O)C1=C(C)NC(C)=C(C(=O)OC)C1c1ccc(-c2cccc(Cl)c2Cl)o1,3,105,98,85*,4,34,8,6,0.21,-1.3
